The text below walks through data of ChEMBL document CHEMBL5365541, “Designing peptide amphiphiles as novel antibacterials and antibiotic adjuvants against gram-negative bacteria” (Bioorg Med Chem, 2023).

≈ marks a conversion by molar mass, not a printed value. Calls of active or inactive are those of the source. The calls are words filed in the database; no cut-off is given here. Starred links: 1 amine or outer side, 2 acyl side, 3 side chain; linkers in the order of their positions; H or OH if unused. Non-standard residues stand in square brackets, D forms with d. Residues, ends and D or L forms follow the SMILES beside them. X1 = CCCCCCCCCCCCCCCCN([C@@H](CCCCN)C(=O)[*:2])[*:1] A value given as a limit tells only on which side of the number the result lay.

What is called MIC is the least concentration at which growth counts as inhibited.

For data set [1], the system named is Escherichia coli. In words: Synergistic antibacterial activity against Escherichia coli K12 incubated for 20 to 24 hrs in presence of vancomycin by checkerboard broth microdilution assay. In kind it is functional. To be noted: time 20-24 hrs. The procedure, abridged:
(§1)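 Checkerboard broth microdilution. E. coli K12 or A. baumannii clinical isolate grown to mid-log (OD ~0.8) and diluted to ~10^5 CFU/mL in MHB. Two-fold dilutions of rifampicin or vancomycin run across the plate against two-fold PA dilutions down it. Incubated 20–24 h at 37 °C, OD read at 470 nm. FICi calculated from the combination MICs.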
Background: Broth dilution looks for growth in wells or tubes with falling amounts of substance.

A short description of data set [2]: Retention time of the compound by RP-HPLC analysis. In kind it is physicochemical. The procedure, abridged:
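Reverse-phase HPLC, linear gradient 0–100% acetonitrile in water with 0.1% TFA over 20 min; retention time recorded.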

Data set [3] relates to Acinetobacter baumannii. Description: Antibacterial activity against Acinetobacter baumannii incubated for 20 to 24 hrs by broth microdilution method. Particulars: time 20-24 hrs. In kind it is functional. An outline of the steps: (§2)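 Broth microdilution: colonies suspended directly to 1.5×10^8 CFU/mL (0.5 McFarland), then diluted in Mueller–Hinton broth to ~10^5 CFU/mL final. PA stock 1 mg/mL in water, pH 7, serially diluted in MHB. Plates incubated 20–24 h at 37 °C. MIC = lowest concentration inhibiting growth, read as OD600 with optional 1% TTC staining. Triplicate.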

For data set [4], the system named is Escherichia coli. Description: Antibacterial activity against Escherichia coli K12 incubated for 20 to 24 hrs by broth microdilution method. The class given is functional. Particulars: time 20-24 hrs. The procedure, abridged:
as §2

In data set [5] the test system is Staphylococcus aureus. In words: Antibacterial activity against methicillin-resistant Staphylococcus aureus JE2 incubated for 20 to 24 hrs by broth microdilution method. In kind it is functional. Particulars: time 20-24 hrs. The procedure, abridged:
(§3)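 Broth microdilution in MHB: direct colony suspension at 0.5 McFarland diluted to ~10^5 CFU/mL final; peptide stock 1 mg/mL in water at pH 7, serially diluted. Incubated 20-24 h at 37 °C; MIC taken as the lowest concentration inhibiting growth (OD 600 nm, 1% TTC stain); triplicate; vancomycin and gentamicin as positive controls.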

Data set [6] has as its system Staphylococcus aureus. In words: Antibacterial activity against methicillin-resistant Staphylococcus aureus 13C incubated for 20 to 24 hrs by broth microdilution method. In kind it is functional. Particulars: time 20-24 hrs. An outline of the steps:
as §3

Data set [7] deals with Escherichia coli. In words: Synergistic antibacterial activity against Escherichia coli K12 assessed as fractional inhibitory concentration index incubated for 20 to 24 hrs in presence of vancomycin by checkerboard broth microdilution assay. The class given is functional. Particulars: time 20-24 hrs. An outline of the steps: as §1
In data set [8] the test system is Acinetobacter baumannii. In words: Synergistic antibacterial activity against Acinetobacter baumannii assessed as fractional inhibitory concentration index incubated for 20 to 24 hrs in presence of vancomycin by checkerboard broth microdilution assay. Particulars: time 20-24 hrs. In kind it is functional. An outline of the steps: as §1
Data set [9] relates to Cell membrane. Description: Induction of inner membrane permeability in Escherichia coli K12 at 2 times FICI in presence of vancomycin by propidium iodide staining based spectrofluorometry. The class given is subcellular. To be noted: dose 2.0 µg/ml. The procedure, abridged:
(§4)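 E. coli K12 grown in MHB to mid-log, washed twice in PBS, and diluted to 10^6 CFU/mL in 5 mM HEPES + glucose. Cells preincubated with […] at least 15 min at 37 °C. Then treated with agent at 1/8, 1× or 2× MIC, or with PA–vancomycin 1:1. Fluorescence read at ex 535 / em 615 nm. Polymyxin B as positive control; untreated cells as negative control.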

For data set [10], the system named is Cell membrane. Description: Induction of inner membrane permeability in Escherichia coli K12 at 4 ug/mL by propidium iodide staining based spectrofluorometry. In kind it is subcellular. To be noted: dose 4.0 µg/ml. An outline of the steps:
as §4

The subject of data set [11] is Cell membrane. In words: Induction of inner membrane permeability in Escherichia coli K12 by propidium iodide staining based spectrofluorometry. The class given is subcellular. To be noted: dose 4-64 µg/ml. An outline of the steps:
as §4

Data set [12] relates to Cell membrane. In words: Induction of inner membrane permeability in Escherichia coli K12 at FICI in presence of vancomycin by propidium iodide staining based spectrofluorometry. Particulars: dose 4.0 µg/ml. In kind it is subcellular. An outline of the steps: as §4
For data set [13], the system named is Staphylococcus aureus. In words: Antibacterial activity against methicillin resistant Staphylococcus aureus JE2 assessed as fold increase in MIC after 21 days in presence of vancomycin by broth microdilution method relative to MIC before 21 days. In kind it is functional. Particulars: time 21 day.
Data set [14] has as its system Staphylococcus aureus. Description: Antibacterial activity against methicillin resistant Staphylococcus aureus JE2 assessed as fold increase in MIC after 21 days by broth microdilution method relative to MIC before 21 days. The class given is functional. Particulars: time 21 day.
In data set [15] the test system is HEK293. In words: Cytotoxicity against HEK293 cells assessed as reduction in cell viability at 64 to 256 ug/ml incubated for 24 hrs by XTT assay. In kind it is toxicity, cell-based. To be noted: human, hek293, 24 h, dose 64-256 µg/ml. An outline of the steps:
(§5)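 HEK-293 cells, passages 3–8, seeded at 5×10^4 per well and preincubated 24 h at 37 °C, 5% CO2. Medium replaced with serially diluted PA, final 8–256 µg/mL, for 24 h, in triplicate. XTT reagent (0.5 mg/mL) added for 4 h at 37 °C, then absorbance read at 600 nm.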
Background: Tetrazolium assays rely on reduction of a dye to a coloured formazan, in cell work by metabolically active cells.

The nature of data set [16]: Hemolytic activity in human red blood cells assessed as hemolysis at 8 ug/ml incubated for 60 min relative to control. The class given is toxicity, cell-based, Erythrocyte. To be noted: at 8 µg/mL, read-out: Activity. The procedure, abridged:
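Washed human RBCs at 0.25×10^8 cells/mL final in PBS, mixed with PA (stocks 16–1024 µg/mL, equal volume). Shaken 10 min, then incubated 60 min at 37 °C, 5% CO2. Cells pelleted at 1000 × g; supernatant hemoglobin read at OD405. 5% Triton X-100 taken as 100% hemolysis; water as negative control.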

A short description of data set [17]: Self assembly property of the compound assessed as zeta potential at 250 ug/mL at pH 7 measured after 2 hrs. To be noted: pH 7, 2 h, dose 250 µg/ml. The class given is physicochemical. An outline of the steps:
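Peptide self-assembled at 1 mg/mL, pH 7, annealed 2 h at 80 °C, and aged overnight. Diluted to 250 µg/mL in water; zeta potential measured at 25 °C.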

Data set [18] can be described thus: Self assembly property of the compound assessed as formation of micelles at 1 mg/ml incubated overnight by transmission electron microscopy. The class given is physicochemical. An outline of the steps:
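Samples were dissolved at 2 mM in water, pH 7, and left at room temperature overnight. Applied to copper grids for 5 min, blotted, and negatively stained with NanoVan for 30 s. Imaged by TEM at 120 kV.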

The test system of data set [19] is Escherichia coli. In words: Synergistic antibacterial activity against Escherichia coli K12 assessed as potentiation of vancomycin-induced antibacterial activity by measuring fold increase in vancomycin MIC incubated for 20 to 24 hrs by checkerboard broth microdilution assay relative to vancomycin alone. To be noted: time 20-24 hrs. In kind it is functional. An outline of the steps:
as §1

Data set [20] concerns Escherichia coli. Description: Synergistic antibacterial activity against Escherichia coli K12 assessed as potentiation of vancomycin-induced antibacterial activity by vancomycin MIC incubated for 20 to 24 hrs by checkerboard broth microdilution assay. The class given is functional. Particulars: time 20-24 hrs. The procedure, abridged:
as §1

Data set [21] is described as follows: Cytotoxicity against HEK293 cells assessed as cell viability up to 64 ug/ml incubated for 24 hrs by XTT assay relative to control. The class given is toxicity, cell-based. To be noted: human, up to 64 µg/mL, read-out: Activity. The procedure, abridged: as §5
Data set [22] concerns Escherichia coli. Description: Ratio of MIC for Escherichia coli K12 at pH 5.5 to MIC for Escherichia coli K12 at pH 7.0.
Data set [23] relates to Staphylococcus aureus. In words: Ratio of MIC for methicillin-resistant Staphylococcus aureus JE2 at pH 5.5 to MIC for methicillin-resistant Staphylococcus aureus JE2 at pH 7.0.

Take `CCCCCCCCCCCCCCCCN[C@@H](CCCCN)C(=O)N[C@@H](Cc1c[nH]cn1)C(=O)N[C@@H](CCCCN)C(=O)N[C@@H](Cc1c[nH]cn1)C(=O)N[C@@H](CCCCN)C(=O)O` (H-[X1]HKHK-OH): the minimal inhibitory concentration (MIC) is 4 µg/mL in [1]; 64 µg/mL (≈ 71 µM) in data set [3]; 32 µg/mL (≈ 35.5 µM) in data set [4]; 64 µg/mL (≈ 71 µM) in [5]; 32 µg/mL (≈ 35.5 µM) in data set [6]; 4 µg/mL in [20]. This molecule also registered a Retention_time in [2] of 13.4 min. Besides, the “fractional inhibitory concentration index (FICI)” value in data set [7] worked out at 0.15; in data set [8] it was 1. Besides, the result in data set [9], in data set [10] and in data set [12] was Active. Also, the Activity entry in data set [11] was “Dose-Dependent Effect”; in data set [15], “Non-Toxic”; in [17] it was 15.8 mV; in data set [18] it was “Active”. The entries for the “fold change (FC)” value in [13], in data set [14] and in data set [19] were 8, 8 and 32, respectively. Besides, the hemolysis at 1 h, 8 ug/ml in data set [16] was 28.2%. In data set [21], the viability at 24 h turned out to be 100%. For the same molecule, the Ratio in data set [22] and in [23] was greater than 1 throughout.
